We go through 13 molecules from ChEMBL document CHEMBL2321795, “Solubility-driven optimization of (pyridin-3-yl) benzoxazinyl-oxazolidinones leading to a promising antibacterial agent” (J Med Chem, 2013).

Assay type in all cases: functional
One test concerns Enterococcus faecalis. Kind of test: Antibacterial activity against Enterococcus faecalis after 16 hrs by NCCLS agar dilution method. In outline: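 Agar dilution MIC per NCCLS, 6 E. faecalis strains. Stock was 320 μg/mL in 50% water/DMSO, serially 2-fold diluted in sterile water, then 10-fold into Mueller–Hinton agar to give 16–0.03125 μg/mL final. Inocula came from MH broth cultures grown 8 h at 35 °C, adjusted to 0.5 McFarland and spotted by multipoint inoculator. Plates were read after 16 h at 35 °C.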
In general terms: In agar dilution the substance is mixed into plates at graded concentrations.

The next test deals with Streptococcus pneumoniae. Kind of test: Antibacterial activity against penicillin-resistant Streptococcus pneumoniae after 16 hrs by NCCLS agar dilution method. Put shortly:
(§1)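 Agar dilution MIC. Stocks were 320 μg/mL in 50% aqueous DMSO, 2-fold serially diluted in sterile water, then diluted 10-fold into Mueller–Hinton agar to give 16–0.03125 μg/mL final. Organisms were grown in MH broth at 35 °C for 8 h and adjusted to 0.5 McFarland. They were spotted onto drug-containing plates with a multipoint inoculator and incubated at 35 °C for 16 h. Linezolid was the positive control.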

Test [1] concerns Staphylococcus aureus. The experiment in a line: Antibacterial activity against methicillin-sensitive Staphylococcus aureus after 16 hrs by NCCLS agar dilution method. Put shortly: as §1
Test [2] concerns Staphylococcus aureus. Kind of test: Antibacterial activity against methicillin-resistant Staphylococcus aureus after 16 hrs by NCCLS agar dilution method. In outline:
as §1

The test system of test [3] is Staphylococcus epidermidis. The experiment in a line: Antibacterial activity against methicillin-sensitive Staphylococcus epidermidis after 16 hrs by NCCLS agar dilution method. Put shortly:
as §1

The subject of test [4] is Staphylococcus epidermidis. The experiment in a line: Antibacterial activity against methicillin-resistant Staphylococcus epidermidis after 16 hrs by NCCLS agar dilution method. Put shortly:
as §1

Molecules are shown by their SMILES. In brackets after ≈: the same amount, converted by molar mass. Where only a bound is given, the exact number is not on record here.

The MIC is the lowest concentration found to suppress growth. A low value points to inhibition by little substance. With `CC(O)c1ccc(-c2ccc3c(c2)OC[C@H]2[C@H](CO)OC(=O)N32)cn1` (some centres not stated), the minimal inhibitory concentration (MIC) with Enterococcus faecalis was found to be 2 µg/mL (≈ 5.84 µM); with Streptococcus pneumoniae, 2 µg/mL (≈ 5.84 µM); in the test with Staphylococcus aureus [1] it was 1 µg/mL (≈ 2.92 µM); in the test with Staphylococcus aureus [2], 1 µg/mL (≈ 2.92 µM); in test [3] it was 1 µg/mL (≈ 2.92 µM); in test [4] it was 1 µg/mL (≈ 2.92 µM).
`O=C1O[C@@H](CO)[C@@H]2COc3cc(-c4ccc(CO)nc4)ccc3N12`: the MIC is 4 µg/mL (≈ 12.2 µM) against Enterococcus faecalis; 2 µg/mL (≈ 6.09 µM) in the test on Streptococcus pneumoniae; 1 µg/mL (≈ 3.05 µM) in the test on Staphylococcus aureus [1]; 1 µg/mL (≈ 3.05 µM) with Staphylococcus aureus [2]; 0.5 µg/mL (≈ 1.52 µM) in test [3]; 0.5 µg/mL (≈ 1.52 µM) in test [4].
For `NCc1ccc(-c2ccc3c(c2)OC[C@H]2[C@H](CO)OC(=O)N32)cn1`, the MIC in the test on Enterococcus faecalis was 4 µg/mL (≈ 12.2 µM); against Streptococcus pneumoniae it was 4 µg/mL (≈ 12.2 µM); against Staphylococcus aureus [1], 2 µg/mL (≈ 6.11 µM); against Staphylococcus aureus [2], 2 µg/mL (≈ 6.11 µM); in test [3] it was 1 µg/mL (≈ 3.05 µM); in test [4], 0.5 µg/mL (≈ 1.53 µM).
For the molecule `N#Cc1ccc(-c2ccc3c(c2)OC[C@H]2[C@H](CN)OC(=O)N32)cn1`, the minimum inhibitory concentration (MIC) (in the test with Enterococcus faecalis; against Streptococcus pneumoniae; against Staphylococcus aureus [1]; in test [3]) was over 16 µg/mL in each case.
With `Cn1nnc(-c2ccc(-c3ccc4c(c3)OC[C@H]3[C@H](CO)OC(=O)N43)cn2)n1`, the minimal inhibitory concentration (MIC) in the test on Enterococcus faecalis came out at 4 µg/mL (≈ 10.5 µM); with Streptococcus pneumoniae, 1 µg/mL (≈ 2.63 µM); against Staphylococcus aureus [1], 1 µg/mL (≈ 2.63 µM); in the test with Staphylococcus aureus [2], 1 µg/mL (≈ 2.63 µM); in test [3], 1 µg/mL (≈ 2.63 µM); in test [4], 1 µg/mL (≈ 2.63 µM).
In the case of `CCN1CCN(c2ccc(-c3ccc4c(c3)OC[C@H]3[C@H](CO)OC(=O)N43)cn2)CC1`, the minimal inhibitory concentration (MIC) was determined as 4 µg/mL (≈ 9.74 µM) in the test with Enterococcus faecalis; 8 µg/mL (≈ 19.5 µM) in the test on Streptococcus pneumoniae; 4 µg/mL (≈ 9.74 µM) against Staphylococcus aureus [1]; 4 µg/mL (≈ 9.74 µM) in the test on Staphylococcus aureus [2]; 2 µg/mL (≈ 4.87 µM) in test [3]; 4 µg/mL (≈ 9.74 µM) in test [4].
`CC(C)N1CCN(c2ccc(-c3ccc4c(c3)OC[C@H]3[C@H](CO)OC(=O)N43)cn2)C(=O)C1`: the minimal inhibitory concentration (MIC) against Enterococcus faecalis amounted to 16 µg/mL (≈ 36.5 µM); in the test with Streptococcus pneumoniae, 4 µg/mL (≈ 9.12 µM); with Staphylococcus aureus [1] it was 2 µg/mL (≈ 4.56 µM); in the test with Staphylococcus aureus [2], 2 µg/mL (≈ 4.56 µM); in test [3], 2 µg/mL (≈ 4.56 µM); in test [4], 2 µg/mL (≈ 4.56 µM).
For `CC(C)N1CC(c2ccc(-c3ccc4c(c3)OC[C@H]3[C@H](CO)OC(=O)N43)cn2)OC1=O` (some centres not stated), the MIC against Enterococcus faecalis turned out to be 1 µg/mL (≈ 2.35 µM); in the test on Streptococcus pneumoniae it was 2 µg/mL (≈ 4.7 µM); with Staphylococcus aureus [1], 1 µg/mL (≈ 2.35 µM); in the test on Staphylococcus aureus [2], 1 µg/mL (≈ 2.35 µM); in test [3] it was 1 µg/mL (≈ 2.35 µM); in test [4], 2 µg/mL (≈ 4.7 µM).
As to `O=C1O[C@@H](CO)[C@@H]2COc3cc(-c4ccc(C(O)C5CC5)nc4)ccc3N12` (some centres not stated), the MIC against Enterococcus faecalis is 2 µg/mL (≈ 5.43 µM); in the test with Streptococcus pneumoniae, 1 µg/mL (≈ 2.71 µM); in the test on Staphylococcus aureus [1], 1 µg/mL (≈ 2.71 µM); in the test on Staphylococcus aureus [2], 1 µg/mL (≈ 2.71 µM); in test [3], 0.5 µg/mL (≈ 1.36 µM); in test [4] it was 1 µg/mL (≈ 2.71 µM).
In the case of `CC(C)N1CCN(c2ccc(-c3ccc4c(c3)OC[C@H]3[C@H](CO)OC(=O)N43)cn2)C1=O`, the MIC came out at 8 µg/mL (≈ 18.8 µM) in the test on Enterococcus faecalis; 4 µg/mL (≈ 9.42 µM) in the test on Streptococcus pneumoniae; 4 µg/mL (≈ 9.42 µM) in the test on Staphylococcus aureus [1]; 2 µg/mL (≈ 4.71 µM) against Staphylococcus aureus [2]; 2 µg/mL (≈ 4.71 µM) in test [3]; 4 µg/mL (≈ 9.42 µM) in test [4].
In the case of `CN1C[C@H](c2ccc(-c3ccc4c(c3)OC[C@H]3[C@H](CO)OC(=O)N43)cn2)OC1=O`, the MIC in the test with Enterococcus faecalis is 2 µg/mL (≈ 5.03 µM); against Streptococcus pneumoniae, 2 µg/mL (≈ 5.03 µM); against Staphylococcus aureus [1] it was 1 µg/mL (≈ 2.52 µM); against Staphylococcus aureus [2], 1 µg/mL (≈ 2.52 µM); in test [3], 0.5 µg/mL (≈ 1.26 µM); in test [4], 1 µg/mL (≈ 2.52 µM).
Turning to `O=C1O[C@@H](CO)[C@@H]2COc3cc(-c4ccc(C(F)(F)F)nc4)ccc3N12`, the MIC (in the test with Enterococcus faecalis; against Streptococcus pneumoniae; in the test with Staphylococcus aureus [1]; in test [3]) was over 16 µg/mL in each case.
Regarding `CCO/N=C(\C)c1ccc(-c2ccc3c(c2)OC[C@H]2[C@H](CO)OC(=O)N32)cn1`, the minimal inhibitory concentration (MIC) (against Enterococcus faecalis; against Streptococcus pneumoniae; with Staphylococcus aureus [1]; in test [3]) was over 32 µg/mL throughout.
